# Test results published in ChEMBL document CHEMBL1155479, “Highly potent, non-basic 5-HT6 ligands. Site mutagenesis evidence for a second binding mode at 5-HT6 for antagonism” (Bioorg Med Chem Lett, 2010).
# Molecular target: 5-hydroxytryptamine receptor 6 (Homo sapiens, UniProt P50406)
# Experiment: Displacement of [3H]LSD form human recombinant 5HT6 receptor
# Procedure, shortened: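 Membranes prepared from cells engineered to recombinantly express human 5-HT6 receptors; competitive radioligand binding with [3H]LSD; affinity reported as pKi (−log M).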
# Sequence of 5-hydroxytryptamine receptor 6 (P50406 whole entry): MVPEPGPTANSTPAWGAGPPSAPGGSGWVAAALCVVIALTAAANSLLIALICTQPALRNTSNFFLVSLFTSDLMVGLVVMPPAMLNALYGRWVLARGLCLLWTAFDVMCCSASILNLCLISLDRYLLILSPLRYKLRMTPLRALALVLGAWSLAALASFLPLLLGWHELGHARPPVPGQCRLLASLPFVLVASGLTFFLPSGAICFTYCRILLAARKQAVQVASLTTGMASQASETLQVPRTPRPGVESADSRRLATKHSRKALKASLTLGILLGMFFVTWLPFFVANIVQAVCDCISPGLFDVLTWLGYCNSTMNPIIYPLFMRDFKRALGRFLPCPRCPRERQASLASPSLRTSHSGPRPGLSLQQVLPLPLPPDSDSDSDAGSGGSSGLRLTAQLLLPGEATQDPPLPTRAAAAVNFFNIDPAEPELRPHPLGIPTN
row,Compound,Ki
1,N=C(N)NC(=O)C[C@@H]1CCCc2cc(S(=O)(=O)c3cccc(F)c3)ccc21,0.631 nM
2,CN(C)S(=O)(=O)NC[C@@H]1CCCc2cc(S(=O)(=O)c3cccc(F)c3)ccc21,2 nM
3,O=C(NC[C@@H]1CCCc2cc(S(=O)(=O)c3cccc(F)c3)ccc21)[C@H]1CCCN1,0.631 nM
4,COc1cccc(S(=O)(=O)c2ccc3c(c2)CCC[C@H]3CN)c1,0.398 nM
5,O=S(=O)(c1cccc(F)c1)c1ccc2c(c1)CCC[C@H]2CNS(=O)(=O)C(F)(F)F,31.6 nM
6,O=C(NC[C@@H]1CCCc2cc(S(=O)(=O)c3cccc(F)c3)ccc21)c1ncc[nH]1,15.8 nM
7,NC[C@@H]1CCCc2cc(S(=O)(=O)c3cccc(O)c3)ccc21,0.251 nM
8,CNC(=O)NC[C@@H]1CCCc2cc(S(=O)(=O)c3cccc(F)c3)ccc21,0.398 nM
9,CC(=O)N(C)C[C@@H]1CCCc2cc(S(=O)(=O)c3cccc(F)c3)ccc21,1.58 nM
10,COCCNC[C@@H]1CCCc2cc(S(=O)(=O)c3cccc(F)c3)ccc21,0.251 nM
11,CN(C)C(=O)NC[C@@H]1CCCc2cc(S(=O)(=O)c3cccc(F)c3)ccc21,2.51 nM
12,O=C(NC[C@@H]1CCCc2cc(S(=O)(=O)c3cccc(F)c3)ccc21)c1ccc[nH]1,5.01 nM
13,O=S(=O)(c1cccc(F)c1)c1ccc2c(c1)CCC[C@H]2CNCCO,0.126 nM
14,CC(=N)NCC1CCCc2cc(S(=O)(=O)c3ccccc3)ccc21 (stereo unspecified),0.631 nM
15,CC(=O)NC[C@@H]1CCCc2cc(S(=O)(=O)c3cccc(F)c3)ccc21,0.126 nM
16,NC[C@@H]1CCCc2cc(S(=O)(=O)c3cc(F)cc4[nH]cnc34)ccc21,5.01 nM
17,CNC(=O)CNC[C@@H]1CCCc2cc(S(=O)(=O)c3cccc(F)c3)ccc21,1 nM
18,NC[C@@H]1CCCc2cc(S(=O)(=O)C3CCCCC3)ccc21,> 1000 nM
19,O=C(CO)NC[C@@H]1CCCc2cc(S(=O)(=O)c3cccc(F)c3)cc(F)c21,0.251 nM
20,NC(=O)CNC[C@@H]1CCCc2cc(S(=O)(=O)c3cccc(F)c3)ccc21,0.1 nM

row,Compound,Ki
1,CNS(=O)(=O)NC[C@@H]1CCCc2cc(S(=O)(=O)c3cccc(F)c3)ccc21,1 nM
2,CNC[C@@H]1CCCc2cc(S(=O)(=O)c3cc[nH]c3)ccc21,0.158 nM
3,CC(=O)NC[C@@H]1CCCc2cc(S(=O)(=O)c3ccccc3)cc(F)c21,0.316 nM
4,COCC(=O)NC[C@@H]1CCCc2cc(S(=O)(=O)c3cccc(F)c3)ccc21,0.794 nM
5,NC[C@@H]1CCCc2cc(S(=O)(=O)c3cn[nH]c3)ccc21,2 nM
6,NC[C@@H]1CCCc2cc(S(=O)(=O)c3cc[nH]c3)ccc21,0.316 nM
7,N=C(N)NCC1CCCc2cc(S(=O)(=O)c3ccccc3)ccc21 (stereo unspecified),0.158 nM
8,CNCC(=O)NC[C@@H]1CCCc2cc(S(=O)(=O)c3cccc(F)c3)ccc21,0.158 nM
9,O=C1CN(C[C@@H]2CCCc3cc(S(=O)(=O)c4cccc(F)c4)ccc32)CCN1,6.31 nM
10,CN(C[C@@H]1CCCc2cc(S(=O)(=O)c3cccc(F)c3)ccc21)S(C)(=O)=O,0.398 nM
11,O=C1CN=C(NC[C@@H]2CCCc3cc(S(=O)(=O)c4cccc(F)c4)ccc32)N1,0.1 nM
12,NC[C@@H]1CCCc2cc(S(=O)(=O)c3ccccc3)ccc21,0.158 nM
13,CN(C)CC1CCCc2cc(S(=O)(=O)c3ccccc3)ccc21 (stereo unspecified),0.0631 nM
14,CN(C[C@@H]1CCCc2cc(S(=O)(=O)c3cccc(F)c3)ccc21)S(N)(=O)=O,3.98 nM
15,O=S(=O)(c1ccccc1)c1ccc2c(c1)CCCC2CNc1ncccn1 (stereo unspecified),25.1 nM
16,O=S(=O)(c1cccc(F)c1)c1ccc2c(c1)CCC[C@H]2CN1CC(O)C1,0.1 nM
17,NC(=O)NC[C@@H]1CCCc2cc(S(=O)(=O)c3cccc(F)c3)cc(F)c21,0.2 nM
18,NC[C@@H]1CCCc2cc(S(=O)(=O)c3cccc(F)c3)ccc21,0.0794 nM
19,NC[C@@H]1CCCc2cc(S(=O)(=O)c3cncs3)ccc21,0.794 nM
20,CC(C)(O)C(=O)NC[C@@H]1CCCc2cc(S(=O)(=O)c3cccc(F)c3)ccc21,2 nM

row,Compound,Ki
1,N#Cc1cccc(S(=O)(=O)c2ccc3c(c2)CCC[C@H]3CN)c1,0.501 nM
2,O=S(=O)(O)CCCNC[C@@H]1CCCc2cc(S(=O)(=O)c3cccc(F)c3)ccc21,1.26 nM
3,CN(C)CC(=O)NC[C@@H]1CCCc2cc(S(=O)(=O)c3cccc(F)c3)ccc21,0.398 nM
4,O=S(=O)(c1cccc(F)c1)c1ccc2c(c1)CCC[C@H]2CN1CCCS1(=O)=O,31.6 nM
5,NC(=O)NC[C@@H]1CCCc2cc(S(=O)(=O)c3cccc(F)c3)ccc21 [LANDIPIRDINE],0.2 nM
6,CN(CC(N)=O)C[C@@H]1CCCc2cc(S(=O)(=O)c3cccc(F)c3)ccc21,1.26 nM
7,NS(=O)(=O)NC[C@@H]1CCCc2cc(S(=O)(=O)c3cccc(F)c3)ccc21,0.126 nM
8,Cn1ccc(S(=O)(=O)c2ccc3c(c2)CCC[C@H]3CN)c1,7.94 nM
9,NC[C@@H]1CCCc2cc(S(=O)(=O)c3c[nH]c4ccccc34)ccc21,0.0501 nM
10,CS(=O)(=O)c1cccc(S(=O)(=O)c2ccc3c(c2)CCC[C@H]3CN)c1,3.98 nM
11,CNCC1CCCc2cc(S(=O)(=O)c3ccccc3)ccc21 (stereo unspecified),0.316 nM
12,O=C(CO)NC[C@@H]1CCCc2cc(S(=O)(=O)c3cccc(F)c3)ccc21,0.1 nM
13,CN(C[C@@H]1CCCc2cc(S(=O)(=O)c3cccc(F)c3)ccc21)C(N)=O,39.8 nM
14,CS(=O)(=O)NC[C@@H]1CCCc2cc(S(=O)(=O)c3cccc(F)c3)ccc21,0.2 nM
15,NCC(=O)NC[C@@H]1CCCc2cc(S(=O)(=O)c3cccc(F)c3)ccc21,0.316 nM
16,NC[C@@H]1CCCc2cc(S(=O)(=O)Cc3ccccc3)ccc21,158 nM
17,O=S(=O)(c1cccc(F)c1)c1cc(F)c2c(c1)CCC[C@H]2CNCCO,0.158 nM
18,COC(=O)NC[C@@H]1CCCc2cc(S(=O)(=O)c3cccc(F)c3)ccc21,1.58 nM
19,CC(C)(C)C(=O)NC[C@@H]1CCCc2cc(S(=O)(=O)c3cccc(F)c3)ccc21,3.98 nM

# Molecular target: Cytochrome P450 2D6 (Homo sapiens, UniProt P10635)
# Sequence (P10635 whole entry): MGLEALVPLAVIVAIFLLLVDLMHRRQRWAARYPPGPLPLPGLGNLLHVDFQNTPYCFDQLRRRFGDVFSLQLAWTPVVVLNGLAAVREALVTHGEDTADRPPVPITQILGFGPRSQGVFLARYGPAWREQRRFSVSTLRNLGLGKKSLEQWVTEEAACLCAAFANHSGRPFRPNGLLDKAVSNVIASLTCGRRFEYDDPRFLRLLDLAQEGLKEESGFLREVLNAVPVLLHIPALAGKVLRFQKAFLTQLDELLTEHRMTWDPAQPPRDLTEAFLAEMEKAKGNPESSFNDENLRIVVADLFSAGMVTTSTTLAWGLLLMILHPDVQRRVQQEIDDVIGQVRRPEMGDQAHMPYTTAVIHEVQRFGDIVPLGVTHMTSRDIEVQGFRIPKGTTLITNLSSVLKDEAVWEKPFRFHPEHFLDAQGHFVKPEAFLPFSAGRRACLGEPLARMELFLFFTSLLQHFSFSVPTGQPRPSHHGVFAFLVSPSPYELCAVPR
# Experiment: Inhibition of CYP2D6
# Assay type: ADME
row,Compound,IC50
1,N=C(N)NCC1CCCc2cc(S(=O)(=O)c3ccccc3)ccc21 (stereo unspecified),< 50 nM

# System: not listed separately
# Experiment: Inhibition of CYP450
# Assay type: ADME
row,Compound,IC50
1,CC(=O)NC[C@@H]1CCCc2cc(S(=O)(=O)c3ccccc3)cc(F)c21,> 15000 nM
